Data taken from ChEMBL document CHEMBL1121569, “Analogues of chloramphenicol: circular dichroism spectra, inhibition of ribosomal peptidyltransferase, and possible mechanism of action” (J Med Chem, 1980).

Key:
[1] = Dissociation constant (pKa); assay type: physicochemical
Escherichia coli [2] = test: Generation rate constant […] obtained from the inhibition of growth of Escherichia coli cells; assay type: organism-based
Escherichia coli [3] = test: Evaluated for percent inhibition against N-acetyl-L-[14C] phenylalanylpuromycin formation at 8e-4M; assay type: functional
How it was run: (§1)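 Cell-free puromycin reaction with E. coli MRE-600 70S ribosomes (NH4Cl-washed, 4.0 A260 units) in 0.1 mL containing 0.05 M Tris-HCl pH 7.4, 0.1 M NH4Cl, 0.01 M MgCl2, 10 μg poly(U), 0.20 A260 unit N-Ac-[14C]Phe-tRNA, puromycin and inhibitor. Incubated at 37 °C for 30 min. Product extracted into ethyl acetate and counted by scintillation. Single-point inhibition was read at 8×10^-4 M.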

Escherichia coli [4] = test: Evaluated for the concentration required for a 50% inhibition of N-acetyl-L-[14C] phenylalanylpuromycin formation; assay type: functional; how it was run: as §1
[5] = Evaluated for the inhibition constant determined from the Dixon and slope vs. inhibitor concentration plots; assay type: functional, Escherichia coli
How it was run: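 Ki values came from the E. coli MRE-600 70S ribosome puromycin reaction, using poly(U), N-Ac-[14C]Phe-tRNA and puromycin in Tris-HCl pH 7.4 with NH4Cl and MgCl2, at 37 °C for 30 min. Inhibitor concentration was varied. Ethyl acetate-extracted product was counted by scintillation. Ki was derived from Dixon plots built by linear regression and from slope versus inhibitor concentration plots.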

SMILES	pKa [1]	Log k (Escherichia coli [2])	Ki [5] [nM]	inhibition (Escherichia coli [3]) [%]	ID50 (Escherichia coli [4]) [µM]
CS(=O)(=O)NC(CO)C(O)c1ccc([N+](=O)[O-])cc1 (configuration not stated)	-0.6	–	1100	–	200
O=CNC(CO)C(O)c1ccc([N+](=O)[O-])cc1 (configuration not stated)	3.77	–	–	10	–
N#CCC(=O)NC(CO)C(O)c1ccc([N+](=O)[O-])cc1 (configuration not stated)	2.43	0.14	1700	–	350
O=C(CF)NC(CO)C(O)c1ccc([N+](=O)[O-])cc1 (configuration not stated)	2.66	1.16	–	27	–
O=[N+]([O-])c1ccc(C(O)C(CO)NP(=O)(O)CCl)cc1 (configuration not stated)	1.4	–	–	10	–
[N-]=[N+]=NCC(=O)NC(CO)C(O)c1ccc([N+](=O)[O-])cc1 (configuration not stated)	3.03	–	22000	60	–
O=C(NC(CO)C(O)c1ccc([N+](=O)[O-])cc1)c1ccco1 (configuration not stated)	3.12	–	–	10	–
O=C(NC(CO)C(O)c1ccc([N+](=O)[O-])cc1)C(Cl)(Cl)Cl (configuration not stated)	0.65	0.75	3000	–	250
CCCC(=O)NC(CO)C(O)c1ccc([N+](=O)[O-])cc1 (configuration not stated)	4.82	0.71	–	34	–

Now from value to compound, other results behind:

pKa [1]	Log k (Escherichia coli [2])	Ki [5] [nM]	SMILES	inhibition (Escherichia coli [3]) [%]	ID50 (Escherichia coli [4]) [µM]
4.76	0.48	–	CC(=O)NC(CO)C(O)c1ccc([N+](=O)[O-])cc1 (configuration not stated)	34	–
3.83	–	–	O=C(CO)NC(CO)C(O)c1ccc([N+](=O)[O-])cc1 (configuration not stated)	10	–
4.88	–	–	CCC(=O)NC(CO)C(O)c1ccc([N+](=O)[O-])cc1 (configuration not stated)	39	–
2.86	1.71	27000	O=C(CCl)NC(CO)C(O)c1ccc([N+](=O)[O-])cc1 (configuration not stated)	–	500
4.79	–	–	O=C(NC(CO)C(O)c1ccc([N+](=O)[O-])cc1)C1CCC1 (configuration not stated)	10	–
1.29	–	1600	O=C(N[C@H](CO)[C@H](O)c1ccc([N+](=O)[O-])cc1)C(Cl)Cl [CHLORAMPHENICOL]	–	30
–	1.84	1000	O=C(NC(CO)C(O)c1ccc([N+](=O)[O-])cc1)C(Br)Br (configuration not stated)	–	70
4.83	–	–	O=C(NC(CO)C(O)c1ccc([N+](=O)[O-])cc1)C1CC1 (configuration not stated)	20	–
